Rows were chosen to be rich in hits. Some 0.59% of all compounds tested hit in one or more screens of this group.
TRPML3 agonist = human mucolipin-3 channel agonism; 220,000 compounds, 0.29% hits; Q8TDD5; AID 1448; HEK293 TRPML3-YFP, Fluo-8 calcium fluorescence; 100% = the carbachol control signal; activation, % at 3 µM;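 active = activation above its plate's cutoff, the mean activation of the plate's test wells plus 3 SD, cut at about 12% in these data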;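 also: 0% = DMSO only wells and 100% = carbachol wells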
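system = HEK293 cells stably carrying human TRPML3-YFP | doses = one concentration, 3 µM nominal, 0.3% DMSO | timing = dye loading 1 h 37 °C then 30 min ambient, 125 s read | detection = Fluo-8 calcium dye fluorescence, ex 470-495, em 515-575 nm | benchmarks = high control carbachol 87 µM, low control DMSO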
OXTR potentiator = potentiates the human oxytocin receptor response; CHO-OTR cells, Fluo-8 calcium fluorescence, potentiator mode; 0% = oxytocin EC15, 100% = EC100; activation, % at 3 µM; 320,000 compounds, 0.061% hits; AID 2445;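 active = activation above that plate's cutoff, the mean activation of tested compounds plus 3 SD, cut at about 6.6% in these data, passing the limit was not always enough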;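 also: 100% uses oxytocin at 75 nM as the full agonist control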
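Measured by – Fluo-8 calcium dye fluorescence · Test system – human OTR in CHO cells · Dosing – one concentration, 3.0 µM compound · Controls – EC15 oxytocin alone as 0%, 75 nM oxytocin as 100% · Evaluation – normalized max/min fluorescence ratio, % activation · Timing – 6 min pre-incubation, 100 s read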
TRPN1 ag = agonists of zebrafish TRPN1 channel; HEK293 zebrafish TRPN1-YFP, Fluo-8 calcium fluorescence; 100% = response to 87 µM carbachol; activation, % at 3 µM; 220,000 compounds, 0.18% hits; AID 1424;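 active = activation above its plate's cutoff, the mean activation of test wells on that plate plus 3 SD, cut at about 19% in these data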;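 also: 0% = DMSO alone and 100% = 87 µM carbachol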
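System: zebrafish TRPN1-YFP in HEK293 cells / Dosing: 3 µM single point / Timing: dye loading 1 h at 37 °C, then 30 min room temperature / Signal: Fluo-8 calcium fluorescence, excitation 470-495 nm, emission 515-575 nm / Read-out basis: percent activation from peak over basal fluorescence ratio, control-normalized / Control set: high carbachol 87 µM, low DMSO alone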
V1aR counter = V1a receptor agonism, counter-screen for OXTR agonists | P37288 | CHO-V1R cells, Fluo-8 calcium fluorescence, agonist mode; 0% DMSO, 100% 3 nM vasopressin | activation, % at 3 µM | 320,000 compounds, 0.25% hits;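 active = activation above the mean activation of all tested compounds plus 3 SD, per screening run, cut at about 20% in these data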;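 also: signal is peak over basal fluorescence ratio across a 100 second FLIPR read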
Target sequence (P37288 whole entry, looked up): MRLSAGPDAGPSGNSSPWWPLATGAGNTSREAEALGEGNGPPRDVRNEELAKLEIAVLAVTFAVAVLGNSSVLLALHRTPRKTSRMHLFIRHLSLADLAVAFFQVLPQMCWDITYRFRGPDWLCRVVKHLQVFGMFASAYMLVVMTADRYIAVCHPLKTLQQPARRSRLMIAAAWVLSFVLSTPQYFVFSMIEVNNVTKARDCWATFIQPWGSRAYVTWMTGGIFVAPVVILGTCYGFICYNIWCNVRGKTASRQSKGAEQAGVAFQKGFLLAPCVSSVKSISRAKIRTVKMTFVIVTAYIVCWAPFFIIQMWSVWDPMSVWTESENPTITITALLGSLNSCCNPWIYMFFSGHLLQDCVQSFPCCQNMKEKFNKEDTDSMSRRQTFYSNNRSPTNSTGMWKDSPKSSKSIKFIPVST
OXTR ag = human OXTR agonism; 320,000 compounds, 0.32% hits; AID 2435; CHO-OTR cells, Fluo-8 calcium fluorescence; normalized: DMSO 0%, oxytocin 100%; P30559; activation, % at 3 µM;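 active = activation above the mean of all tested compounds plus 3 SD, cutoff set per screening run, cut at about 20% in these data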;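 also: peak over basal fluorescence ratio from a 100 s FLIPR kinetic read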
* hit, by the source's call.

Results for O=C(COC(=O)Cc1ccc(Br)cc1)NC1CCCC1 ?
OXTR potentiator: -3; V1aR counter: 1; OXTR ag: -1

What do the screens show for `CCN(CC)c1ccc2cc(C=O)c(=O)oc2c1`?
TRPML3 agonist: 19*; OXTR potentiator: -24; TRPN1 ag: 39*; V1aR counter: 88*; OXTR ag: 110*

What do the screens show for `COc1ccc(C(=O)NNC(=S)NC(=O)c2ccc(Cl)cc2)cc1`?
OXTR potentiator: -22; V1aR counter: 76*; OXTR ag: 71*

How did Cc1cc(=O)[nH]c(SCC(=O)/C=C2\N(C)c3ccccc3C2(C)C)n1 do in these assays?
TRPML3 agonist: 5; OXTR potentiator: -16; TRPN1 ag: 4; V1aR counter: 7; OXTR ag: 23*

Results for CN(C(=O)c1cccc(NC(=O)Cc2ccc([N+](=O)[O-])cc2)c1)C1CCCC1 ?
OXTR potentiator: -7; V1aR counter: 6; OXTR ag: 6

Results for COCCN=C1N[C@@H](c2cccc(C(F)(F)F)c2)C(C(=O)OC)=C(C)N1Cc1ccccc1 ?
OXTR potentiator: -10; V1aR counter: 5; OXTR ag: 14

Results for CC1CCCC(NC(=O)COC(=O)c2n[nH]c3ccccc23)C1C (stereo not drawn) ?
OXTR potentiator: -7; V1aR counter: 1; OXTR ag: 1

How did COc1cc([N+](=O)[O-])cc(/C=C2/SC(=S)N(Cc3ccccc3)C2=O)c1O do in these assays?
OXTR potentiator: -25; V1aR counter: 64*; OXTR ag: 82*

How did COc1cc(/C=N/NC(=O)c2ccncc2)ccc1OC(=O)c1cc(OC)c(OC)c(OC)c1 do in these assays?
OXTR potentiator: -6; V1aR counter: 4; OXTR ag: 3

Results for CCOC(=O)C1CCCN(C(=O)c2ccc3c(=O)n(Cc4ccccc4OC)c(=S)[nH]c3c2)C1 (stereo not drawn) ?
OXTR potentiator: -6; V1aR counter: 2; OXTR ag: 0

How did CC(Sc1n[nH]c(N)n1)C(=O)Nc1cccc2ccccc12 (stereo not drawn) do in these assays?
OXTR potentiator: 2; V1aR counter: 0; OXTR ag: 0

What do the screens show for `COCC(=O)N1CCC(Oc2ccc(C(=O)N(C)CCCC3CCCC3)cc2)CC1`?
OXTR potentiator: -9; V1aR counter: 9; OXTR ag: 5

Results for Cc1ccc(Cn2nnc(C(=O)Nc3cccc(C)c3C)c2N)cc1 ?
TRPML3 agonist: 17*; OXTR potentiator: -10; TRPN1 ag: 36*; V1aR counter: 38*; OXTR ag: 38*

Results for CCOc1ccc(NS(=O)(=O)c2ccc(NC(=S)NC(C)=O)cc2)cc1 ?
TRPML3 agonist: 5; OXTR potentiator: -14; TRPN1 ag: 17; V1aR counter: 27*; OXTR ag: 29*

Results for CC1(c2ccc([N+](=O)[O-])cc2)NC(=O)N(CC(=O)c2ccc3c(c2)OCO3)C1=O (stereo not drawn) ?
OXTR potentiator: -20; V1aR counter: 23*; OXTR ag: 34*

What do the screens show for `O=C(Nc1nnc(-c2ccccc2)o1)c1nc2ccccc2s1`?
OXTR potentiator: -9; V1aR counter: 83*; OXTR ag: 88*

Results for CCc1cc2c(-c3ccccc3)cc(=O)oc2c(CN2CCOCC2)c1O ?
TRPML3 agonist: 1; OXTR potentiator: -7; TRPN1 ag: 0; V1aR counter: 0; OXTR ag: 0

What do the screens show for `COc1ccc(CC(=O)N/N=C(/C)CC(=O)N(C)c2ccccc2)cc1`?
OXTR potentiator: -12; V1aR counter: 2; OXTR ag: 0

How did O=c1oc2ccc3ccccc3c2cc1-c1nnc(-c2ccccc2)o1 do in these assays?
TRPML3 agonist: 1; OXTR potentiator: -8; TRPN1 ag: 3; V1aR counter: 0; OXTR ag: 1

Results for Cn1c(Cc2ccccc2)nnc1SCC(=O)c1ccc(Br)s1 ?
TRPML3 agonist: 38*; OXTR potentiator: 1; TRPN1 ag: 0; V1aR counter: 0; OXTR ag: 0

How did CCN(CC)c1ccc2cc(-c3nc4ccccc4[nH]3)c(=O)oc2c1 do in these assays?
TRPML3 agonist: 55*; OXTR potentiator: -14; TRPN1 ag: 128*; V1aR counter: 288*; OXTR ag: 323*

How did CCC1(c2ccc(F)cc2)NC(=O)N(CC(=O)Nc2cccnc2Cl)C1=O (stereo not drawn) do in these assays?
OXTR potentiator: -18; V1aR counter: 30*; OXTR ag: 23*

Results for O=C(NC1CCCCCC1)C(=S)NCCc1ccccc1 ?
TRPML3 agonist: -1; OXTR potentiator: -14; TRPN1 ag: 1; V1aR counter: 1; OXTR ag: -2

What do the screens show for `CCOc1ccc(NS(=O)(=O)c2ccc(C(=O)NCC(c3ccco3)N3CCCC3)cc2)cc1` (stereo not drawn)?
OXTR potentiator: -12; V1aR counter: 23*; OXTR ag: 35*

What do the screens show for `COc1ccc(NS(=O)(=O)c2ccc(C(=O)N(C)Cc3ccc(C)o3)cc2)cc1`?
OXTR potentiator: -11; V1aR counter: 27*; OXTR ag: 27*

Results for O=C1N[C@@H](c2ccccc2)COC(=O)[C@@H](Cc2ccc(F)cc2)C/C=C\C[C@@H]1CC(=O)N(CCO)Cc1ccccc1 ?
OXTR potentiator: -11; V1aR counter: 36*; OXTR ag: 43*

How did CC1(c2ccc(OC(F)F)cc2)NC(=O)N(CC(=O)Nc2cccnc2Cl)C1=O (stereo not drawn) do in these assays?
OXTR potentiator: -22; V1aR counter: 48*; OXTR ag: 60*

How did Nc1ccc2c(c1)Cc1cc([N+](=O)[O-])ccc1-2 do in these assays?
TRPML3 agonist: 15*; OXTR potentiator: -13; TRPN1 ag: 13; V1aR counter: 31*; OXTR ag: 22*

How did COc1ccc(OC)c(N(CC(=O)N2CCC(C)CC2)S(=O)(=O)c2ccccc2)c1 do in these assays?
TRPML3 agonist: 8; OXTR potentiator: -1; TRPN1 ag: 0; V1aR counter: -1; OXTR ag: -1

Results for Cc1ccc(SCC(=O)Nc2cc([N+](=O)[O-])ccc2O)cc1 ?
TRPML3 agonist: 19*; OXTR potentiator: -27; TRPN1 ag: 24*; V1aR counter: 12; OXTR ag: 18

What do the screens show for `O=C(COc1ncnc2ccccc12)NC1CCCCC1`?
OXTR potentiator: -3; V1aR counter: 2; OXTR ag: 0
